# Screening results deposited in PubChem BioAssay by several laboratories.
# Myeloid diff MLP: myeloid differentiation induction; ER-HoxA9 myeloid progenitors, lysozyme-GFP differentiation, flow cytometry; calls only at 10 µM; 1% of 360,000 active;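 active means normalized GFP-positive differentiation at or above the plate's own cutoff, the solvent-only control mean plus 3 SD; inconclusive means no clear call, values can overlap the other calls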;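 further: cells exposed to compound for four days before flow analysis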
# SENP1 inh: inhibitors of human SENP1 SUMO protease catalytic domain. Q9P0U3. recombinant SENP1 catalytic domain, CyPet-SUMO1-YPet FRET cleavage. inhibition, % at 10 µM. 0.21% of 360,000 active;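 active means inhibition at least 30% at 10 µM, raw YFP signal under a set limit, fluorescence ratio 0.5 to 1.5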;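 further: 0% = enzyme with DMSO and 100% = no enzyme wells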
#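 material = recombinant human SENP1 catalytic domain, His6-tagged | quantity = 20 pM enzyme | reagent = 25 nM SUMO1 FRET substrate | compound dosing = 10 µM single point, 0.5% DMSO | timing = 50 min enzyme reaction, room temperature, light-protected | detection = FRET, CFP and YFP emission | control set = no-enzyme low, enzyme-DMSO high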
# HNF4A DNA FP: change in binding of human HNF4 alpha to DNA | P41235 | HNF4a-FITC DNA binding, fluorescence polarization, 1 h | activity change, % at 10 µM | 0.3% of 360,000 active | AID 1224865; in the data active means activity change above about 30%, passing the limit was not always enough
# Granule exo inh: blocks lytic granule exocytosis. 0.66% of 360,000 active. TALL-104 LAMP-1 surface exposure, flow cytometry; cells stimulated with thapsigargin and PMA. inhibition, % at 10 µM;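 active means inhibition above about 55%, limit read from the data; inconclusive means no clear call, values can overlap the other calls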
# DSG3 Ab inh: blocks pemphigus antibody binding to human desmoglein-3 | P32926 | DSG3-coupled beads, scFv-anti-DSG3-GFP binding, flow cytometry; stronger effect = lower value | binding (percent of control), % at 10 µM | 0.48% of 310,000 active | AID 588358;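 active means binding more than 3 SD below its plate's average and above zero; inconclusive means below that plate limit but binding exactly zero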;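 further: hits lower antibody fragment binding to DSG3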
# Target sequence (P32926 whole entry, looked up, the tested form may be a part): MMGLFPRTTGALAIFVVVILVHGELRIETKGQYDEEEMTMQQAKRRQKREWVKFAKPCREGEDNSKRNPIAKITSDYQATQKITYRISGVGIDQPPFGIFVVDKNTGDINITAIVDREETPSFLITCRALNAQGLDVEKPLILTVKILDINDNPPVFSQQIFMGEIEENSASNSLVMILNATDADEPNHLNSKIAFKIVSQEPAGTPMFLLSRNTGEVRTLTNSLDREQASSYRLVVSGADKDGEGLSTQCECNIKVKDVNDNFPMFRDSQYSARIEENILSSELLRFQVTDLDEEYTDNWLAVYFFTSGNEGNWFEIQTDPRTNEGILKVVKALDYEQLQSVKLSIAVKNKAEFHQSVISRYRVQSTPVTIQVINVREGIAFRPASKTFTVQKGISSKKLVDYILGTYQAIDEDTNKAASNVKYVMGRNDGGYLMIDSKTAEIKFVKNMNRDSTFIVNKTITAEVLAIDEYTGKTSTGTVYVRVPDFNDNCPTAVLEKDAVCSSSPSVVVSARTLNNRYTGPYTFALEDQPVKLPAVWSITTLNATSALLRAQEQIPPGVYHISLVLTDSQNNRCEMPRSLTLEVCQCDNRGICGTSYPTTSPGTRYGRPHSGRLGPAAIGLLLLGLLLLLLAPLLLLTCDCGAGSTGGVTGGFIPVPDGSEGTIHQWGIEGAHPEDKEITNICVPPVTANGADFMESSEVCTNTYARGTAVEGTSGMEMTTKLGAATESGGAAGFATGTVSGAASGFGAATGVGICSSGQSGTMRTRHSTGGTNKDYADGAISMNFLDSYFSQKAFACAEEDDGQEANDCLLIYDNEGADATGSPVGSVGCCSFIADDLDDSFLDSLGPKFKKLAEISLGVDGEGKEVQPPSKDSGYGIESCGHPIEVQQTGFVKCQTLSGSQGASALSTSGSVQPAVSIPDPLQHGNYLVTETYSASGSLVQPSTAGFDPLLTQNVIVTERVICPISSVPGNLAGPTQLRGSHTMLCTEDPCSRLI
# H9c2 protect: protects H9c2 cardiomyocytes from peroxide injury | H2O2 injury protection, ATPLite, 2 h | protection from H2O2 cell death, % at 20 µM | 0.63% of 360,000 active | AID 588492;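 active means compounds giving at least 50% protection of heart cells from peroxide-induced death in the single-dose screen, raw or plate-pattern-corrected value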;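 further: 0% = DMSO wells with peroxide and 100% = DMSO wells without peroxide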
# * = called active by the depositor; i = inactive; ? = inconclusive; · = no result shown; + = active, no number. Rows were chosen to be rich in hits. Some 3% of all compounds tested hit in one or more screens of this group.
SMILES,Myeloid diff MLP,SENP1 inh,HNF4A DNA FP,Granule exo inh,DSG3 Ab inh,H9c2 protect
Cc1cc(C(=O)N2CCC2(C)C(=O)Nc2cc(C(C)(C)C)nn2C)nn1C (centres undefined),i,1,-1,-2,·,-1
COc1ccc(CNC(=O)c2ccc(Cl)c(S(=O)(=O)N3CCOCC3)c2)cc1OC,+,-2,-3,-5,111,-17
CCCN1C(=O)/C(=C/c2cc(C)n(C)c2C)SC1=Nc1ccc(OCC)cc1,i,-13,0,2,101,-14
O=C(CCC(=O)Nc1cccnc1)Nc1cccnc1,i,-2,0,-10,·,9
O=C(NCc1ccccn1)c1ccc(OC2CCN(Cc3cccs3)CC2)cc1,i,-1,3,-1,107,9
CN(C(=O)c1cccc(N2C(=O)C3C4C=CC(C4)C3C2=O)c1)C1CCCCC1 (centres undefined),i,-2,-3,-1,100,1
O=c1cc(CSc2ccc([N+](=O)[O-])cc2)nc2sccn12,i,3,0,0,102,72*
Cc1[nH]n(-c2ccccc2)c(=O)c1/C=N/NC(=O)COc1ccccc1[N+](=O)[O-],i,1,0,0,106,62*
CCCCc1ccc(NC(=S)NCCN2CCOCC2)cc1,i,0,2,22,87,-1
Cc1ccc2nc(NC(=O)C3CCN(c4ncnc5sc(C)c(C)c45)CC3)sc2c1,·,-10,8,-10,86*,-7
CN(C(=O)COC(=O)c1cc([N+](=O)[O-])ccc1Cl)c1ccccc1,i,1,0,-10,100,-4
CN(C(=O)CCc1nc2ccccc2c(=O)[nH]1)C1CCS(=O)(=O)C1 (centres undefined),i,-1,0,-2,101,76*
N#CC(C(=O)NCc1ccccc1)c1nc2ccccc2nc1N1CCCC1 (centres undefined),+,10,27,-4,129,11
COc1ccccc1NS(=O)(=O)c1cccc(C(=O)NNC(=O)c2ccc(O)c(Cl)c2)c1,i,0,2,10,100,11
Cc1cc(NCCCn2ccnc2)n2nc(C)c(-c3ccccc3)c2n1,i,1,1,0,100,-4
Cc1ccc(SCCn2nc(C(=O)O)c3ccccc3c2=O)cc1,i,4,-1,-5,90,24
COc1ccc(/C=C2\C(=O)N(Cc3ccc(F)cc3)CC(=O)N2Cc2ccccc2)cc1,i,2,1,-3,108,-5
Cc1cc(C)c(NC(=O)CS(=O)CC(=O)Nc2ccc(-n3cnnn3)c(C)c2)c(C)c1 (centres undefined),i,2,2,-2,111,-2
Cc1cc(Oc2ccc(N)cn2)ccc1Cl,+,-22,59,2,104,-3
Cc1ccccc1C(=O)N1CCC(C(=O)Nc2ccc(S(=O)(=O)N3CCCC3)cc2)CC1,+,-2,-1,0,82,4
N#Cc1ccsc1NC(=O)COC(=O)c1ccc2ccccc2c1,i,-11,15,13,63*,-8
CCN(CC)Cc1c(C(=O)N/N=C/c2ccncc2)nnn1-c1nonc1N,i,4,50*,5,106,-6
Cc1ccc(NC(=O)CN2C(=O)NC(C)(C)C2=O)cc1S(=O)(=O)N1CCCCCC1,i,2,33*,-1,?,0
C#CCCc1cocc1/C=[N+](\[O-])c1ccc(C(=O)OCC)cc1,i,-12,9,-4,102,4
COc1cccc(C(=O)Nc2c(C(N)=O)oc3ccccc23)c1,i,1,-1,-4,97,111*
SMILES,Myeloid diff MLP,SENP1 inh,HNF4A DNA FP,Granule exo inh,DSG3 Ab inh,H9c2 protect
CCOc1ccc(-c2nn(-c3ccccc3)cc2/C=C2\SC(N)=NC2=O)cc1C,i,-2,57*,1,92,-6
Cc1cc2ccccc2c(=O)[nH]1,i,2,3,-1,99,57*
COC(=O)C1=CN(c2ccc3c(c2)OCO3)C(N)=C(C#N)C1c1ccccc1 (centres undefined),+,-4,-4,2,·,·
O=S(=O)(Oc1ccccc1N1CCCCC1)c1ccccc1,i,0,5,7,116,-8
O=C(COC(=O)CCC(=O)c1ccc(F)cc1)Nc1ccc2[nH]c(=O)[nH]c2c1,·,5,-1,-3,118,1
CCOC(=O)[C@]12CCCC=C1N(Cc1ccc(Cl)cc1Cl)C(=O)[C@H](CC(=O)NCc1cccs1)C2,i,0,2,16,·,·
COC(=O)[C@@]1(C)[C@H]2C(=O)N(Cc3ccccc3)C(=O)[C@H]2[C@H]2CN(C)C(=NC3CCCCC3)N21,i,1,-1,-2,100,0
Cc1ccc(S(=O)(=O)CCC(=O)OC(C)c2nnc(-c3cccs3)o2)cc1 (centres undefined),i,-1,0,-4,·,-7
CCN(CC)C(=O)CSc1nc2c(sc(=S)n2-c2ccccc2)c(=O)n1-c1ccc(OC)c(OC)c1,i,0,2,-13,100,-5
C=C(C)Cn1c(N(CCO)Cc2ccccc2)nc2c1c(=O)[nH]c(=O)n2C,i,2,-1,0,105,9
N#Cc1cccc2c1-c1ccccc1/C2=N/NC(N)=O,i,4,-7,2,99,56*
O=C(CN(c1ccc(Cl)cc1)S(=O)(=O)c1ccc(Cl)c([N+](=O)[O-])c1)NCCc1ccc(F)cc1,i,3,2,-1,45*,-9
O=C/C(=C\Nc1ccccn1)c1nc2cc(Cl)ccc2o1,+,-19,8,-1,91,56*
Cc1ccc(C(=O)N2CCC(C)CC2)cc1NC1=NC2CS(=O)(=O)CC2S1 (centres undefined),i,2,-1,3,97,1
COC(=O)[C@@]1(Cc2ccccc2)[C@H]2C(=O)N(Cc3ccccc3)C(=O)[C@H]2[C@H]2CN=C(SCc3ccc(C#N)cc3)N21,i,0,4,-2,106,44
